Reference: ChEMBL document CHEMBL5303300, “EUbOPEN Chemogenomics Library - Multiplex” (2023)
Values joined by “and” are separate entries in the source; they are usually repeats but may differ in a detail not shown here. Identical values can stand only once.

Test system: Fibroblast
Assay: Multiplex assay against human fibroblast
Format: toxicity, cell-based
Conditions: number of replicates 2
Procedure, shortened: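 Four dyes were applied at seeding to live cells: Hoechst33342, BioTracker Green Microtubule Cytoskeleton Dye, MitoTracker Red and Annexin V Alexa Fluor 680. Imaging after compound addition used a CQ1 microscope at 37°C and 5% CO2. CellPathfinder machine-learning gating then sorted cells into Hoechst high-intensity objects or normal cells, normal cells into healthy, pyknosed or fragmented nuclei, and pyknosed cells into mitotic or apoptotic, with tubulin, mitochondrial-mass and membrane-permeability phenotypes given as per cents of healthy-nucleus cells.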

[1] = 12 h, 1 µM, compound concentration 1 uM
[2] = 12 h, 10 µM, compound concentration 10 uM
[3] = 24 h, 1 µM, compound concentration 1 uM
[4] = 24 h, 10 µM, compound concentration 10 uM
[5] = 48 h, 1 µM, compound concentration 1 uM
[6] = 48 h, 10 µM, compound concentration 10 uM

CCn1ccc(Nc2ncc3c(n2)-c2c(nn(C)c2-c2ccc(-c4cnn(C)c4)cc2Cl)CC3)n1
Population Apoptotic (%) [1]: 36% and 33%
Population Fragmented Nuclei (%) [1]: 11% and 9%
Population Healthy Nuclei (%) [1]: 71% and 65%
Population Hoechst High Intensity Objects (%) [1]: 0%
Population Membrane Permeable-Phenotype (%) [1]: 8% and 7%
Population Mitochondria Different-Phenotype (%) [1]: 1% and 2%
Population Mitotic Cells (%) [1]: 63% and 66%
Population Normal (%) [1]: 99%
Population Pyknosed Nuclei (%) [1]: 17% and 25%
Population Tubulin-Different-Phenotype (%) [1]: 14% and 18%
Total Cell Count [1]: 258 and 213
Population Apoptotic (%) [2]: 51% and 48%
Population Fragmented Nuclei (%) [2]: 11%
Population Healthy Nuclei (%) [2]: 75% and 69%
Population Hoechst High Intensity Objects (%) [2]: 0%
Population Membrane Permeable-Phenotype (%) [2]: 5% and 6%
Population Mitochondria Different-Phenotype (%) [2]: 2% and 1%
Population Mitotic Cells (%) [2]: 48% and 51%
Population Normal (%) [2]: 100%
Population Pyknosed Nuclei (%) [2]: 13% and 19%
Population Tubulin-Different-Phenotype (%) [2]: 56% and 41%
Total Cell Count [2]: 204 and 191
Population Apoptotic (%) [3]: 40% and 49%
Population Fragmented Nuclei (%) [3]: 10% and 7%
Population Healthy Nuclei (%) [3]: 75% and 66%
Population Hoechst High Intensity Objects (%) [3]: 0%
Population Membrane Permeable-Phenotype (%) [3]: 2% and 6%
Population Mitochondria Different-Phenotype (%) [3]: 0% and 1%
Population Mitotic Cells (%) [3]: 59% and 50%
Population Normal (%) [3]: 100% and 99%
Population Pyknosed Nuclei (%) [3]: 13% and 25%
Population Tubulin-Different-Phenotype (%) [3]: 7% and 8%
Total Cell Count [3]: 239 and 234
Population Apoptotic (%) [4]: 60% and 55%
Population Fragmented Nuclei (%) [4]: 8% and 6%
Population Healthy Nuclei (%) [4]: 78% and 77%
Population Hoechst High Intensity Objects (%) [4]: 0%
Population Membrane Permeable-Phenotype (%) [4]: 1% and 4%
Population Mitochondria Different-Phenotype (%) [4]: 1% and 2%
Population Mitotic Cells (%) [4]: 40% and 44%
Population Normal (%) [4]: 100% and 99%
Population Pyknosed Nuclei (%) [4]: 12% and 15%
Population Tubulin-Different-Phenotype (%) [4]: 62% and 39%
Total Cell Count [4]: 202 and 187
Population Apoptotic (%) [5]: 71% and 69%
Population Fragmented Nuclei (%) [5]: 13% and 12%
Population Healthy Nuclei (%) [5]: 75% and 67%
Population Hoechst High Intensity Objects (%) [5]: 0%
Population Membrane Permeable-Phenotype (%) [5]: 2% and 3%
Population Mitochondria Different-Phenotype (%) [5]: 0%
Population Mitotic Cells (%) [5]: 28% and 30%
Population Normal (%) [5]: 99% and 100%
Population Pyknosed Nuclei (%) [5]: 11% and 19%
Population Tubulin-Different-Phenotype (%) [5]: 6% and 7%
Total Cell Count [5]: 252 and 233
Population Apoptotic (%) [6]: 84% and 82%
Population Fragmented Nuclei (%) [6]: 14% and 8%
Population Healthy Nuclei (%) [6]: 68% and 75%
Population Hoechst High Intensity Objects (%) [6]: 0%
Population Membrane Permeable-Phenotype (%) [6]: 2% and 3%
Population Mitochondria Different-Phenotype (%) [6]: 4% and 3%
Population Mitotic Cells (%) [6]: 15% and 17%
Population Normal (%) [6]: 100%
Population Pyknosed Nuclei (%) [6]: 16%
Population Tubulin-Different-Phenotype (%) [6]: 56% and 38%
Total Cell Count [6]: 195 and 170

COc1cc(OC)cc(C(=O)NNC(=O)Nc2cccc3ccccc23)c1
Population Apoptotic (%) [1]: 32% and 47%
Population Fragmented Nuclei (%) [1]: 6% and 18%
Population Healthy Nuclei (%) [1]: 77% and 72%
Population Hoechst High Intensity Objects (%) [1]: 0%
Population Membrane Permeable-Phenotype (%) [1]: 3%
Population Mitochondria Different-Phenotype (%) [1]: 0% and 1%
Population Mitotic Cells (%) [1]: 67% and 52%
Population Normal (%) [1]: 100%
Population Pyknosed Nuclei (%) [1]: 15% and 8%
Population Tubulin-Different-Phenotype (%) [1]: 10% and 5%
Total Cell Count [1]: 196 and 216
Population Apoptotic (%) [2]: 34% and 37%
Population Fragmented Nuclei (%) [2]: 9% and 7%
Population Healthy Nuclei (%) [2]: 70% and 85%
Population Hoechst High Intensity Objects (%) [2]: 0%
Population Membrane Permeable-Phenotype (%) [2]: 3% and 2%
Population Mitochondria Different-Phenotype (%) [2]: 1% and 0%
Population Mitotic Cells (%) [2]: 65% and 62%
Population Normal (%) [2]: 100%
Population Pyknosed Nuclei (%) [2]: 20% and 7%
Population Tubulin-Different-Phenotype (%) [2]: 12% and 6%
Total Cell Count [2]: 159 and 228
Population Apoptotic (%) [3]: 41% and 50%
Population Healthy Nuclei (%) [3]: 87% and 76%
Population Hoechst High Intensity Objects (%) [3]: 0%
Population Membrane Permeable-Phenotype (%) [3]: 3% and 1%
Population Mitochondria Different-Phenotype (%) [3]: 2% and 0%
Population Mitotic Cells (%) [3]: 58% and 50%
Population Normal (%) [3]: 100%
Population Pyknosed Nuclei (%) [3]: 8% and 6%
Population Tubulin-Different-Phenotype (%) [3]: 11% and 3%
Total Cell Count [3]: 199 and 203
Population Apoptotic (%) [4]: 38% and 25%
Population Fragmented Nuclei (%) [4]: 10%
Population Healthy Nuclei (%) [4]: 77% and 85%
Population Hoechst High Intensity Objects (%) [4]: 0%
Population Membrane Permeable-Phenotype (%) [4]: 3% and 0%
Population Mitochondria Different-Phenotype (%) [4]: 2% and 0%
Population Mitotic Cells (%) [4]: 61% and 75%
Population Normal (%) [4]: 100% and 99%
Population Pyknosed Nuclei (%) [4]: 11% and 3%
Total Cell Count [4]: 155 and 236
Population Apoptotic (%) [5]: 62% and 56%
Population Fragmented Nuclei (%) [5]: 7% and 15%
Population Healthy Nuclei (%) [5]: 88% and 78%
Population Hoechst High Intensity Objects (%) [5]: 0%
Population Membrane Permeable-Phenotype (%) [5]: 1% and 2%
Population Mitochondria Different-Phenotype (%) [5]: 0%
Population Mitotic Cells (%) [5]: 37% and 43%
Population Normal (%) [5]: 100%
Population Pyknosed Nuclei (%) [5]: 3% and 6%
Population Tubulin-Different-Phenotype (%) [5]: 5% and 1%
Total Cell Count [5]: 213 and 238
Population Apoptotic (%) [6]: 66% and 70%
Population Fragmented Nuclei (%) [6]: 12% and 9%
Population Healthy Nuclei (%) [6]: 82% and 86%
Population Hoechst High Intensity Objects (%) [6]: 0%
Population Membrane Permeable-Phenotype (%) [6]: 5% and 0%
Population Mitochondria Different-Phenotype (%) [6]: 0%
Population Mitotic Cells (%) [6]: 33% and 30%
Population Normal (%) [6]: 99%
Population Pyknosed Nuclei (%) [6]: 5% and 4%
Population Tubulin-Different-Phenotype (%) [6]: 8% and 1%
Total Cell Count [6]: 165 and 243
